XiGFP reactiv: reactivates the inactive X chromosome in mouse fibroblasts; AID 743238; activation, % at 7.58 µM; 360,000 tested, 0.055% active; XiGFP mouse fibroblasts, % GFP-positive cells imaging, 3 d; cells co-treated with 5-aza-dC sensitizer; scaled so ellipticine positive control = 100%;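 active = mean normalized replicate activation at least 10% and every replicate at or above 10%; inconclusive = only one of the two criteria met; inactive = mean below 10% and not all replicates reach 10%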
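System: SV40-immortalized XiGFP fibroblast cells, line 68-5-11 / Incubation: 3-day compound exposure, then 15 min fixation at room temperature / Compound: single concentration per compound, delivered by pin transfer / Buffer or medium: DMEM plus 5-aza-dC sensitizer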
ABCB6 inh 2: human ABCB6 transporter inhibition. Q9NP58. K562-ABCB6 porphyrin accumulation, flow cytometry, 1 h; stronger effect = lower value. fluorescence ratio to DMSO, % at 10 µM. 360,000 tested, 0.19% active. AID 602162;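 active = fluorescence ratio to DMSO below 75%, the collection mean minus 3 SD; inconclusive = too few cells collected in the well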;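 also: signal is porphyrin accumulated inside mitochondria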
Myeloid diff 2: compounds promoting myeloid differentiation; ER-HoxA9 myeloid progenitors, lysozyme-GFP differentiation, flow cytometry; calls only at 10 µM; 360,000 tested, 1% active; AID 624256;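 active = normalized GFP-positive differentiation at or above the plate's own cutoff, the solvent-only control mean plus 3 SD; inconclusive = no clear call, values can overlap the other calls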;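 also: cells exposed to compound for four days before flow analysis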
Hits are given with their value; . = inactive; ? = inconclusive; / = no result given; + = active, no number. The sample as a whole holds a higher share of hits than the screen did.

SMILES | XiGFP reactiv | ABCB6 inh 2 | Myeloid diff 2
CCCNC(=O)c1ccc2c(=O)c(O)c(-c3ccc(C)cc3)[nH]c2c1 | . | . | .
CC(=O)N1CCc2cc(S(=O)(=O)NCCC(=O)Nc3cc(C)cc(C)c3)ccc21 | / | . | .
Cc1cc(SCC(=O)Nc2cccc(S(N)(=O)=O)c2)c(C)cc1Br | . | . | .
CCOc1ccc(NC(=O)c2cc3ccccc3cc2O)cc1 | . | . | .
Cc1c(C(=O)N(C)Cc2nc3ccccc3c(=O)[nH]2)oc2ccccc12 | . | . | +
COC(=O)c1ccc(N=Cc2c(C(F)(F)F)[nH]n(C)c2=O)cc1 | . | . | .
Cc1noc(C)c1NC(=O)N(C)C[C@@H]1Oc2ccc(NS(=O)(=O)c3ccccc3)cc2CC(=O)N([C@H](C)CO)C[C@@H]1C | . | / | /
CCN1CCN(c2ncnc3c2nnn3Cc2ccccc2)CC1 | / | . | .
CCOc1ccccc1NC(=O)Nc1ccc2c(c1)CCC2 | . | . | +
Cc1c(Cl)ccc2c(C(=O)NCCN3CCCCC3)cc(-c3ccccn3)nc12 | . | . | .
CC(=O)Oc1ccc(C(=O)[C@H]2[C@H]3C(=O)N(c4ccccc4)C(=O)[C@H]3[C@@H]3C=CC=NN32)cc1 | . | . | .
CC(C)N1CCc2c(sc(NC(=O)c3cc4cc([N+](=O)[O-])ccc4s3)c2C(N)=O)C1 | 64.6 | . | ?
CC(C)C[C@H](NC(=O)N1CCn2c1nc1ccccc12)C(=O)NCc1ccco1 | . | . | +
CCCN1CCc2c(sc3nc(SCC)n(-c4ccccc4)c(=O)c23)C1 | / | . | +
CN=CC1=C(O)c2ccccc2C1=O | / | . | .
CC(=O)Nc1cccc(N=NN2CCOCC2)c1 | . | . | .
Cc1ccc(-n2nc3c([n+]2[O-])CCc2c-3no[n+]2[O-])cc1 | / | . | +
CCNC(=O)C[C@@H]1CC[C@@H]2[C@H](COc3ccc(NC(=O)Nc4ccccc4Cl)cc3C(=O)N2C)O1 | . | / | /
C[C@@H]1CN([C@@H](C)CO)C(=O)c2cc(N(C)C)ccc2O[C@@H](C)CCCCO[C@@H]1CN(C)S(=O)(=O)c1ccccc1 | . | / | /
O=C(CN1CCOCC1)NCC[C@H]1CC[C@@H](NC(=O)Nc2ccc(C(F)(F)F)cc2)[C@@H](CO)O1 | . | / | /
Cc1nn(Cc2cccc(C(=O)Nc3ccn(Cc4ccccc4)n3)c2)c(C)c1[N+](=O)[O-] | / | . | +
O=C(CSc1ccccc1)N1CCN(S(=O)(=O)c2ccccc2F)CC1 | . | . | +
Cc1cc(/C=C2\SC(=S)N(C)C2=O)c(C)n1-c1ccc(O)cc1 | . | . | .
Cc1cc(NC(=O)CS(=O)(=O)c2cn(Cc3cccc(Br)c3)c3ccccc23)no1 | . | . | .
CCOC(=O)c1ccc(NC(=O)c2ncn3c2C(=O)N[C@H](C)C3)cc1 | . | . | +
SMILES | XiGFP reactiv | ABCB6 inh 2 | Myeloid diff 2
C[C@@H](c1ccccc1)N1C[C@@H](COCc2ccccc2)Oc2cc(N3CC[C@@H](O)C3)ccc2S1(=O)=O | . | . | .
CC1(C(=O)NS(=O)(=O)c2ccc3c(c2)CCO3)CCN1C(=O)CCc1ccc(Cl)cc1Cl (stereo not given) | . | . | .
S=c1[nH]nc(C2CCCCC2)n1/N=C/C=C/c1ccccc1 | / | . | .
CCOC(=O)COn1c(=O)c(C)[n+]([O-])c2ccccc21 | / | . | .
C[C@@H]1CN([C@H](C)CO)C(=O)Cc2cc(NS(=O)(=O)c3ccc(Cl)cc3)ccc2O[C@@H]1CN(C)Cc1ccncc1 | . | / | /
COCCCNC(=O)CCCn1c(=O)c2ccccc2n(CC(=O)Nc2c(C)cc(C)cc2C)c1=O | / | . | +
CCN(Cc1ccccc1)C(=O)c1cccc(S(=O)(=O)N2CCN(c3ccc(F)cc3)CC2)c1 | . | . | .
Cc1cc2cc(C#N)c(SCC(=O)Nc3nonc3C)nc2cc1C | . | . | /
CCN(CC)c1ccc2cc(-c3nc(-c4ccc(OC)cc4)cs3)c(=O)oc2c1 | 115 | / | /
O=C(NCc1ccccn1)c1cc(-c2ccc(-c3ccccc3)cc2)nc2ccccc12 | . | . | +
CO[C@H]1CN(C)C(=O)c2cc(NC(=O)C3CC3)ccc2OC[C@@H](C)NC[C@@H]1C | . | / | /
Cc1cc(SCC(=O)Nc2cccc(S(=O)(=O)NC3=NCCCCC3)c2)c(C)cc1Br | . | . | +
CCC(=O)NC(c1cc(Cl)c2ccccc2c1O)C(C)C (stereo not given) | . | . | +
CCC(=O)Nc1cc(-c2nn(C)c(=O)c3ccccc23)ccc1OC | / | . | .
O=C(Nc1ccccc1)Nc1ccc2c(c1)[C@H]1C[C@@H](CC(=O)N3CCOCC3)O[C@@H](CO)[C@H]1O2 | . | / | /
C[C@@H]1CN([C@@H](C)CO)C(=O)c2cc(-c3cccnc3)cnc2O[C@H]1CN(C)C | . | / | /
CCCCN1C(=O)C2Cc3c([nH]c4ccccc34)CN2C1=S (stereo not given) | . | . | +
NS(=O)(=O)c1ccc(CCNc2ccn3nc(-c4ccccc4)cc3n2)cc1 | . | . | .
O=C(C[C@H]1C[C@H]2c3cc(NC(=O)Nc4ccccc4)ccc3O[C@H]2[C@H](CO)O1)NCc1ccccn1 | . | / | /
C[C@@]12C(=O)N(c3cccc(F)c3)C(=O)N1[C@H](c1ccc(Cl)cc1)[C@@H]1C(=O)N(C3CCCCC3)C(=O)[C@@H]12 | . | . | .
CC(=O)Nc1cccc2c1O[C@H](CN(C)S(C)(=O)=O)[C@@H](C)CN(C)C2=O | . | / | /
Cc1ccccc1C(=O)Nc1ccc(N2CCN(C)CC2)nc1 | . | . | +
CC1CC(C)CN(CCCNS(=O)(=O)c2ccc3c(c2)oc(=O)n3C)C1 (stereo not given) | . | . | +
CCCC(=O)NCC(c1cccs1)S(=O)(=O)c1ccc(Cl)cc1 (stereo not given) | . | . | +
N#Cc1c([N+](=O)[O-])cc([N+](=O)[O-])cc1S(=O)(=O)Cc1ccccc1 | . | . | ?
SMILES | XiGFP reactiv | ABCB6 inh 2 | Myeloid diff 2
CCN1C(=O)c2ccccc2S(=O)c2ccc(C(=O)NCCN(CC(C)C)CC(C)C)cc21 (stereo not given) | . | . | .
C/C(=N\Nc1ccc([N+](=O)[O-])cc1)c1ccc(N)cc1 | . | . | .
O=C1N(S(=O)(=O)c2ccccc2F)C(=O)C2(CCCC2)N1S(=O)(=O)c1ccccc1F | / | . | .
c1ccc(CNc2ncnc3nc[nH]c23)cc1 | . | . | .
Cc1cc(C)c2nc3nc(C)c(C)cc3c(N)c2c1 | . | . | +
NNC(=O)c1[nH]c2ccc(Br)cc2c1-c1ccccc1 | . | . | +
COc1cc(/C=C2/CC/C(=C/c3ccc(O)c(OC)c3)C2=O)ccc1O | . | . | +
C[C@H](NC(=O)N1CCn2c1nc1ccccc12)C(=O)NCc1ccco1 | . | . | .
CCOC(=O)CC1Sc2ccccc2NC1=O (stereo not given) | / | . | .
Clc1ccc(-n2cc(-c3ccc(Br)cc3)[n+]3c2CCCCC3)cc1 | . | . | .
C/C(=N\NC(=S)Nc1cc(S(=O)(=O)N2CCOCC2)ccc1Cl)c1ccc(N2CCOCC2)cc1 | . | . | +
CCCC(=O)Nc1ccc2c(c1)C(=O)N(C)C[C@H](OC)[C@@H](C)CN(CC1CCOCC1)[C@@H](C)CO2 | . | / | /
Cc1ccc(NC2c3ccccc3C(=O)N2CCN2CCOCC2)cc1 (stereo not given) | . | . | .
